In ChEMBL document CHEMBL1671834, “Novel 3-aryl indoles as progesterone receptor antagonists for uterine fibroids” (ACS Med Chem Lett, 2011):

Legend:
Androgen receptor = target: T1, Androgen receptor (Homo sapiens, UniProt P10275); test: Displacement of [3H]methyltrienolone from human androgen receptor expressed in HEK293 cells; assay type: cell-based
T1 sequence (P10275 whole entry): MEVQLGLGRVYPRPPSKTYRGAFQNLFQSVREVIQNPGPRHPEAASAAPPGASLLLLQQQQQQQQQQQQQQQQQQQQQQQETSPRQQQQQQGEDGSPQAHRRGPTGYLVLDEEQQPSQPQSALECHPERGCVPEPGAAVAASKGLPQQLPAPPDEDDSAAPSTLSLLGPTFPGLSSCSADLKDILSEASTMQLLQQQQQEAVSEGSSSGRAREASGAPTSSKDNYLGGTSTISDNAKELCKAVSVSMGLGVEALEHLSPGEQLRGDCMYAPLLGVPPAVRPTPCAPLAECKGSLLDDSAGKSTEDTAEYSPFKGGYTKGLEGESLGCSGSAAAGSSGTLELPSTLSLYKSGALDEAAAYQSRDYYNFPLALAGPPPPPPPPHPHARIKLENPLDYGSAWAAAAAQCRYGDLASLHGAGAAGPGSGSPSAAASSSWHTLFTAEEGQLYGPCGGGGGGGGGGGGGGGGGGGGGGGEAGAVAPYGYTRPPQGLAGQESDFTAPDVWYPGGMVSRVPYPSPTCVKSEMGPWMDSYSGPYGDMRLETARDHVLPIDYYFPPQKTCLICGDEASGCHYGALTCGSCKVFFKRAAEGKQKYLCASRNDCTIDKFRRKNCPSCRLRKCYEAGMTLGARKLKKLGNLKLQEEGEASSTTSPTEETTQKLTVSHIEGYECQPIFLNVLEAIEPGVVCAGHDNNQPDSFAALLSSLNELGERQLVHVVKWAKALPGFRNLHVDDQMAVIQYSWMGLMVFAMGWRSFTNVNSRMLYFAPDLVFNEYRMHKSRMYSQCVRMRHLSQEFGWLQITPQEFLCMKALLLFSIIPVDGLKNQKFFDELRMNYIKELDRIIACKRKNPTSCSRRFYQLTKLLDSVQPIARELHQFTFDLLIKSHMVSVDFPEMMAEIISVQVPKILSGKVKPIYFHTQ

Glucocorticoid receptor = target: T2, Glucocorticoid receptor (Homo sapiens, UniProt P04150); test: Displacement of [3H]methyltrienolone from human glucocorticoid receptor expressed in HEK293 cells; assay type: cell-based
T2 sequence (P04150 whole entry): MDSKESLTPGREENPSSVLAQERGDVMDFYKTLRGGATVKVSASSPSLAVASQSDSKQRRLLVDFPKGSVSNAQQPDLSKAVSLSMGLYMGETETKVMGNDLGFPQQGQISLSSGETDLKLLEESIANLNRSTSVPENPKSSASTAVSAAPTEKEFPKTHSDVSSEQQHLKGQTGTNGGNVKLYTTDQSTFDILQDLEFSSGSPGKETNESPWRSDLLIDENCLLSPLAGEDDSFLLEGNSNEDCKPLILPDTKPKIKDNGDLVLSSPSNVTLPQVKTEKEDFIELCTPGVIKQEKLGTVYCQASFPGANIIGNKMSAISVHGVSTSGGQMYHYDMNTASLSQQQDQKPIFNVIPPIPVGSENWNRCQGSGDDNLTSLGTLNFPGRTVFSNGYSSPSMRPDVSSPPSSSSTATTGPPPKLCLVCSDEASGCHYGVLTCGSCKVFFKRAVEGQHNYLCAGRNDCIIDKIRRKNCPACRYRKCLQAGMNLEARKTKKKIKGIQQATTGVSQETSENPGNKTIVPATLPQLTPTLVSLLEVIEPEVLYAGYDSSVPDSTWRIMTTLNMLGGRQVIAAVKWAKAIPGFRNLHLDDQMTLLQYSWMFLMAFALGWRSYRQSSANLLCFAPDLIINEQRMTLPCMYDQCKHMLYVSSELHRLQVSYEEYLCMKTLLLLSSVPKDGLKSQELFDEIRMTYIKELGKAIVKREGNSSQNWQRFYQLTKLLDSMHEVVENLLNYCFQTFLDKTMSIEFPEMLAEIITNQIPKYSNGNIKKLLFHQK

[1] = target: T3, Progesterone receptor (Homo sapiens) (UniProt P06401); test: Antagonist activity at human progesterone receptor expressed in HEK293 cells assessed as inhibition of […]-induced transcriptional activity by GRE-driven luciferase reporter gene assay relative to untreated control; assay type: functional, cell-based; parameters: concentration or dose not given beside the values; details: concentration not given here
T3 sequence (whole entry): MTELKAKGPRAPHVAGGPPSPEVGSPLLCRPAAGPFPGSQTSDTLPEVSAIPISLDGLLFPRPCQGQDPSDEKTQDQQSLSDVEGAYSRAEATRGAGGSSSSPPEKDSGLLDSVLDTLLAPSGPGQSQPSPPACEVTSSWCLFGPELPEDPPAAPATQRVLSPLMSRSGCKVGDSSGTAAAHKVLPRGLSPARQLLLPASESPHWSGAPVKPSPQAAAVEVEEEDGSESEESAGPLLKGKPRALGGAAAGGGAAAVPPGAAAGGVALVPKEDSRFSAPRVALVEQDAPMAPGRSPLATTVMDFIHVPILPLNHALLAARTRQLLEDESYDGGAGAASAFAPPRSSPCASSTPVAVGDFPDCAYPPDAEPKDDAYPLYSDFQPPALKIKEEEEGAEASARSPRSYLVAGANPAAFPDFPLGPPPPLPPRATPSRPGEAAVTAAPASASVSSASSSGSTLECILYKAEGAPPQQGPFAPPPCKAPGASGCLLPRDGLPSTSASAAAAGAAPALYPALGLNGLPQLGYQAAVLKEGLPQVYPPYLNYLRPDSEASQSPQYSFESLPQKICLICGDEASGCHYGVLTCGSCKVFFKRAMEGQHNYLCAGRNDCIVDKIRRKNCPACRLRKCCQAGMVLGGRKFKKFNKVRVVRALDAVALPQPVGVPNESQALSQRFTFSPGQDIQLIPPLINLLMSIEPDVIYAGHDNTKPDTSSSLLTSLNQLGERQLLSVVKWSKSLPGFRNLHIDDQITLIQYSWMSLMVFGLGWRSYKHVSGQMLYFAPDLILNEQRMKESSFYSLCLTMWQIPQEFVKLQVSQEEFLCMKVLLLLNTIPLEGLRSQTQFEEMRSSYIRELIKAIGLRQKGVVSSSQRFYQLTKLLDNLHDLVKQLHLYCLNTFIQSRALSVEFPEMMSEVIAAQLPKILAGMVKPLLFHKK
Summary of the method: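 Transcription assay in HEK293 cells cotransfected with full-length human receptor. Values are geometric means of at least duplicate determinations.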

Row | Ki (Androgen receptor) | Ki (Glucocorticoid receptor) | inhibition [1] | Compound
1 | 0.49 µM | 0.977 µM | 97.4% | COc1cc(-c2cn(C(C)C)c3cc(NS(C)(=O)=O)ccc23)ccc1C#N
2 | 1.74 µM | 1.86 µM | 96.8% | CC[C@H](C)n1cc(-c2ccc(C#N)cc2)c2ccc(NS(C)(=O)=O)cc21
3 | > 3.9 µM | 1.53 µM | 96.2% | CC(C)n1cc(-c2ccc(C#N)cc2)c2ccc(NS(C)(=O)=O)cc21
4 | 0.0689 µM | 0.0502 µM | 86.5% | COc1ccc(C(c2ccccc2)c2c[nH]c3ccccc23)cc1 (stereo not given)
5 | 2.59 µM | 0.927 µM | 97% | CCn1cc(-c2ccc(C#N)cc2)c2ccc(NS(C)(=O)=O)cc21
6 | 0.403 µM | 0.157 µM | 95.8% | Cc1cc(-c2cn(C(C)C)c3cc(NS(C)(=O)=O)ccc23)ccc1C#N
7 | 2.55 µM | 0.78 µM | 96.2% | CC[C@@H](C)n1cc(-c2ccc(C#N)cc2)c2ccc(NS(C)(=O)=O)cc21
8 | > 4.02 µM | > 4.29 µM | 87.8% | Cn1cc(-c2ccc(C#N)cc2)c2ccc(NS(C)(=O)=O)cc21
9 | 0.648 µM | 0.523 µM | 94.9% | CC(C)n1cc(-c2ccc(C#N)c(F)c2)c2ccc(NS(C)(=O)=O)cc21
10 | 0.22 µM | 0.00639 µM | 91.7% | CC(c1ccc(F)cc1)(c1c[nH]c2c(NS(C)(=O)=O)cccc12)C1CC1 (stereo not given)
